Source: ChEMBL document CHEMBL1141405, “Design and synthesis of novel sulfonamide-containing bradykinin hB2 receptor antagonists. 2. Synthesis and structure-activity relationships of alpha,alpha-cycloalkylglycine sulfonamides” (J Med Chem, 2007)

Legend:
B2 bradykinin receptor [1] = target: T1, B2 bradykinin receptor (Cavia porcellus, UniProt O70526); test: Antagonist potency on BK-induced contraction of guinea pig ileum longitudinal smooth muscle; format: functional, tissue-based; conditions: read-out: pA2 (converted)
T1 sequence (O70526 whole entry): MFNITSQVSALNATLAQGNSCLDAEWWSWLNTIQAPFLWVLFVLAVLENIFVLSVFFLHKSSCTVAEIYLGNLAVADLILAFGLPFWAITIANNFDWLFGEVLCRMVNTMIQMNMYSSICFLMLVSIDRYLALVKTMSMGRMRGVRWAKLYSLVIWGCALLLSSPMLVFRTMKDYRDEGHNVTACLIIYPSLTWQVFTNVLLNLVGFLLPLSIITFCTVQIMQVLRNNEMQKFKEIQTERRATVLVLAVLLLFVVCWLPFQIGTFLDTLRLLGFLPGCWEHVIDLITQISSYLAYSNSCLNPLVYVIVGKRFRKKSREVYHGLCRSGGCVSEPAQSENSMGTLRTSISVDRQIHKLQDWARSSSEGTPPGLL

B1 bradykinin receptor = target: T2, B1 bradykinin receptor (Homo sapiens, UniProt P46663); test: Binding affinity to human bradykinin B1 receptor
T2 sequence (P46663 whole entry): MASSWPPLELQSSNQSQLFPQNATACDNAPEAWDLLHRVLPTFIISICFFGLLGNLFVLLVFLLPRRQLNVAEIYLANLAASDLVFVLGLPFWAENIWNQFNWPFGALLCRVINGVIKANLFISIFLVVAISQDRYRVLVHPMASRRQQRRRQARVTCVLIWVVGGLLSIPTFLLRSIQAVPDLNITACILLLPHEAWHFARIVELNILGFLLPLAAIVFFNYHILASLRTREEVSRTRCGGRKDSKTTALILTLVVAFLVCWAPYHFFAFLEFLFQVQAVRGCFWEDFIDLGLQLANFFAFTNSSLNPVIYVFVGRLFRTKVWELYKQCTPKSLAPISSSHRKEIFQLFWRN

B2 bradykinin receptor [2] = target: T3, B2 bradykinin receptor (Homo sapiens, UniProt P30411); test: Antagonist potency at human bradykinin B2 receptor assessed as effect on inositol monophosphate accumulation in CHOdhfr- cells; format: functional, cell-based; conditions: read-out: pA2 (converted)
T3 sequence (P30411 whole entry): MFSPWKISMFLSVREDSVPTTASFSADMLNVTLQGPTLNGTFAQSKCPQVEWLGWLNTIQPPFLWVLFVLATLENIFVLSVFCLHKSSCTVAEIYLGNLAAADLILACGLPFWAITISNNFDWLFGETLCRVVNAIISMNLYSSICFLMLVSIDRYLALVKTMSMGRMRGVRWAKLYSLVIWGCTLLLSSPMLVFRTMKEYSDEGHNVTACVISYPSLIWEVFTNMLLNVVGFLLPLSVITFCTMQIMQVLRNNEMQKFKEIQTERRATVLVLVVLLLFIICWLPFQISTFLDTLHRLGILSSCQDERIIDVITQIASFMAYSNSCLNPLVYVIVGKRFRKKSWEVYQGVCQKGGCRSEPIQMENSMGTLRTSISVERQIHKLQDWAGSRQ
Method in brief: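 pA2 derived from antagonism of bradykinin-stimulated inositol monophosphate accumulation in CHOdhfr- cells stably transfected with the human B2 receptor.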

[3] = target: T4, B2 bradykinin receptor (Cavia porcellus) (UniProt O70526); test: Effect on BK-induced hypotension in Dunkin Hartley guinea pig at 300 nmol/kg, it; format: functional
T4 sequence (whole entry): T1 sequence (O70526 whole entry)
Method in brief: (§1)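 Compound was given intratracheally to anaesthetized guinea pigs. Five min later, BK (10 nmol/kg iv) challenge was given and repeated every 30 min for 210 min. Blood pressure was monitored. Result is Σ%: residual BK response as % of basal, normalized to control at each observation time (5–210 min), expressed as % of theoretical maximum.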

B2 bradykinin receptor [4] = target: T3, B2 bradykinin receptor; test: Displacement of [3H]BK from human bradykinin B2 receptor transfected in CHO cells; format: cell-based
Method in brief: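 pKi from inhibition of specific [3H]-BK binding to membrane preparations of CHO cells stably transfected with the human B2 receptor.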

[5] = target: T4, B2 bradykinin receptor (Cavia porcellus); test: Inhibition of BK-induced bronchoconstriction in Dunkin Hartley guinea pig at 300 nmol/kg, it; format: functional; set-up: scale not given: the % may be the effect or the level left
Method in brief: as §1, with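 “Pulmonary insufflation” for “Blood”, “5–210 min” for “each observation”, “points,” for “(5–210 min),”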

[6] = target: T4, B2 bradykinin receptor (Cavia porcellus); test: Effect on BK-induced hypotension in Dunkin Hartley guinea pig at 100 nmol/kg, it; format: functional; method in brief: as §1
[7] = target: T4, B2 bradykinin receptor (Cavia porcellus); test: Inhibition of BK-induced bronchoconstriction in Dunkin Hartley guinea pig at 100 nmol/kg, it; format: functional; set-up: scale not given: the % may be the effect or the level left
Method in brief: as §1, with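 “Pulmonary insufflation” for “Blood”, “5–210 min” for “each observation”, “points,” for “(5–210 min),”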

With `Cc1cc(C)c2cccc(OCc3c(Cl)ccc(S(=O)(=O)NC4(C(=O)N5CCN(C(=O)[C@@H](N)CCCCNC(=N)N)CC5)CCCC4)c3Cl)c2n1` the Kb (B2 bradykinin receptor [1]) was 0.1 nM, the Ki (B1 bradykinin receptor) was > 10000 nM and the Kb (B2 bradykinin receptor [2]) was 0.251 nM. It also gave an Activity [3] of 75%, a Ki (B2 bradykinin receptor [4]) of 1 nM and an Activity [5] of 36%.

In the case of `Cc1cc(C)c2cccc(OCc3c(Cl)ccc(S(=O)(=O)NC4(C(=O)N5CCN(C(=O)C[C@H](CCCN)[N+](C)(C)C)CC5)CCCC4)c3Cl)c2n1`, the Ki (B1 bradykinin receptor) is reported as > 10000 nM, the Kb (B2 bradykinin receptor [2]) is reported as 1.26 nM and the Activity [6] is reported as 94%. It also gave a Ki (B2 bradykinin receptor [4]) of 0.126 nM and an Activity [7] of 72%.

For `Cc1cc(C)c2cccc(OCc3c(Cl)ccc(S(=O)(=O)NC4(C(=O)N5CCN(C(=O)[C@@H](N)CC[N+](C)(C)C)CC5)CCCC4)c3Cl)c2n1`, the Ki (B1 bradykinin receptor) was > 10000 nM, the Kb (B2 bradykinin receptor [2]) was 2 nM and the Activity [6] was 87%. The Ki (B2 bradykinin receptor [4]) was 0.316 nM and the Activity [7] was 45%.

For `Cc1cc(C)c2cccc(OCc3c(Cl)ccc(S(=O)(=O)NC4(C(=O)N5CCN(C(=O)[C@@H](N)CCCCN(C)C)CC5)CCCC4)c3Cl)c2n1`, the Kb (B2 bradykinin receptor [1]) was 0.158 nM, the Ki (B1 bradykinin receptor) was > 10000 nM and the Kb (B2 bradykinin receptor [2]) was 0.794 nM. For the same molecule, the Activity [3] was 67%, the Ki (B2 bradykinin receptor [4]) was 1.58 nM and the Activity [5] was 29%.

For `Cc1cc(C)c2cccc(OCc3c(Cl)ccc(S(=O)(=O)NC4(C(=O)N5CCN(C(=O)[C@H](CCCCNC(=N)N)[N+](C)(C)C)CC5)CCCC4)c3Cl)c2n1`, the Ki (B1 bradykinin receptor) was > 10000 nM, the Kb (B2 bradykinin receptor [2]) was 0.631 nM and the Activity [6] was 90%. It also gave a Ki (B2 bradykinin receptor [4]) of 0.1 nM and an Activity [7] of 61%.

For `Cc1cc(C)c2cccc(OCc3c(Cl)ccc(S(=O)(=O)NC4(C(=O)N5CCN(C(=O)[C@H](CCCCN(C)C)N(C)C)CC5)CCCC4)c3Cl)c2n1`, the Ki (B1 bradykinin receptor) was > 10000 nM, the Kb (B2 bradykinin receptor [2]) was 3.16 nM and the Ki (B2 bradykinin receptor [4]) was 0.2 nM.

With `CC(=O)N1CCC(NS(=O)(=O)c2ccc(Cl)c(COc3cccc4c(C)cc(C)nc34)c2Cl)(C(=O)N2CCN(C(=O)[C@@H](N)CCC[N+](C)(C)C)CC2)CC1` the Ki (B1 bradykinin receptor) was > 10000 nM, the Kb (B2 bradykinin receptor [2]) was 1.26 nM and the Ki (B2 bradykinin receptor [4]) was 0.158 nM.

`Cc1cc(C)c2cccc(OCc3c(Cl)ccc(S(=O)(=O)NC4(C(=O)N5CCN(C(=O)[C@@H](N)CCCCN)CC5)CCCC4)c3Cl)c2n1` was tested, and the Ki (B1 bradykinin receptor) was > 10000 nM, the Kb (B2 bradykinin receptor [2]) was 2 nM and the Ki (B2 bradykinin receptor [4]) was 0.316 nM.

With `Cc1cc(C)c2cccc(OCc3c(Cl)ccc(S(=O)(=O)NC(C)(C)C(=O)N4CCN(C(=O)C[C@@H](N)CCCN(C)C)CC4)c3Cl)c2n1` the Kb (B2 bradykinin receptor [1]) was 0.1 nM, the Ki (B1 bradykinin receptor) was > 10000 nM and the Activity [3] was 63%. For the same molecule, the Activity [5] was 20%.

`Cc1cc(C)c2cccc(OCc3c(Cl)ccc(S(=O)(=O)NC4(C(=O)N5CCN(C(=N)NCCCN(C)C)CC5)CCCC4)c3Cl)c2n1` was tested, and the Ki (B1 bradykinin receptor) was > 10000 nM, the Kb (B2 bradykinin receptor [2]) was 0.501 nM and the Activity [3] was 69%. It also gave a Ki (B2 bradykinin receptor [4]) of 0.631 nM and an Activity [5] of 24%.

`Cc1cc(C)c2cccc(OCc3c(Cl)ccc(S(=O)(=O)NC4(C(=O)N5CCN(C(=O)C[N+](C)(C)C)CC5)CCCC4)c3Cl)c2n1` was tested, and the Ki (B1 bradykinin receptor) was > 10000 nM, the Kb (B2 bradykinin receptor [2]) was 5.01 nM and the Activity [6] was 91%. The Ki (B2 bradykinin receptor [4]) was 0.398 nM and the Activity [7] was 54%.

In the case of `Cc1cc(C)c2cccc(OCc3c(Cl)ccc(S(=O)(=O)NC4(C(=O)N5CCN(C(=O)[C@@H](N)CCC[N+](C)(C)C)CC5)CCNCC4)c3Cl)c2n1`, the Ki (B1 bradykinin receptor) is reported as > 10000 nM, the Kb (B2 bradykinin receptor [2]) is reported as 1.58 nM and the Ki (B2 bradykinin receptor [4]) is reported as 0.501 nM.

With `Cc1cc(C)c2cccc(OCc3c(Cl)ccc(S(=O)(=O)NC4(C(=O)N5CCN(C(=O)[C@H](CCCN)[N+](C)(C)C)CC5)CCCC4)c3Cl)c2n1` the Ki (B1 bradykinin receptor) was > 10000 nM, the Kb (B2 bradykinin receptor [2]) was 0.501 nM and the Activity [6] was 82%. It also gave a Ki (B2 bradykinin receptor [4]) of 0.251 nM and an Activity [7] of 43%.

In the case of `Cc1cc(C)c2cccc(OCc3c(Cl)ccc(S(=O)(=O)NC4(C(=O)N5CCN(C(=O)CCCCCNC(=N)N)CC5)CCCC4)c3Cl)c2n1`, the Ki (B1 bradykinin receptor) is reported as > 10000 nM, the Kb (B2 bradykinin receptor [2]) is reported as 2 nM and the Ki (B2 bradykinin receptor [4]) is reported as 1.26 nM.

For `Cc1cc(C)c2cccc(OCc3c(Cl)ccc(S(=O)(=O)NC4(C(=O)N5CCN(C(=O)[C@H](CCCCN)[N+](C)(C)C)CC5)CCCC4)c3Cl)c2n1`, the Ki (B1 bradykinin receptor) was > 10000 nM, the Kb (B2 bradykinin receptor [2]) was 1.58 nM and the Activity [6] was 84%. The Activity [7] was 39%.
